Converted amounts (≈) assume the structure as drawn. The source made the active and inactive calls. The rule behind the calls is not given here.
Key:
[1] = test system: Mycobacterium tuberculosis; assay: Antibacterial activity against Mycobacterium tuberculosis H37Rv after 7 days by resazurin microtiter assay; type: functional; conditions: 168 h
How it was run: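 M. tuberculosis H37Rv grown at 37 °C in 7H9 with 10% OADC to mid-log (OD600 0.4-0.6), adjusted to McFarland no.1 and diluted 1:20. Compounds from DMSO stocks serially diluted in 7H9/OADC to final 0.39-100 µg/mL; rifampicin 0.004-1 µg/mL as control. After 7 days at 37 °C, 0.01% resazurin added; fluorescence (530/590 nm) read 24 h later.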

[2] = Binding affinity to Mycobacterium tuberculosis CYP121A1 by UV-visible spectrophotometric titration method
How it was run: (§1)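 Purified CYP121A1 (3-4 μM) titrated at 28 °C in 100 mM KPi, 200 mM KCl, 0.004% Triton X-100, pH 7.85, with small aliquots of ligand from DMSO stocks. UV-visible spectra recorded 250-800 nm. Difference spectra give peak-minus-trough absorbance change, plotted against [ligand]. Kd obtained by hyperbolic or Hill fit, averaged over triplicate titrations.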

[3] = test system: Mycobacterium tuberculosis; assay: Binding affinity to Mycobacterium tuberculosis CYP121A1 assessed as red shift in heme soret peak up to 500 uM by UV-visible spectrophotometric titration method; how it was run: as §1
[4] = test system: Mycobacterium tuberculosis; assay: Binding affinity to Mycobacterium tuberculosis CYP121A1 assessed as blue shift in heme soret peak up to 1750 uM by UV-visible spectrophotometric titration method; how it was run: as §1
[5] = test system: Mycobacterium tuberculosis; assay: Binding affinity to Mycobacterium tuberculosis CYP121A1 assessed as red shift in heme soret peak up to 250 uM by UV-visible spectrophotometric titration method; how it was run: as §1
[6] = test system: Mycobacterium tuberculosis; assay: Binding affinity to Mycobacterium tuberculosis CYP121A1 assessed as red shift in heme soret peak up to 300 uM by UV-visible spectrophotometric titration method; how it was run: as §1

For `O=C(Cn1ccnc1)N1CCN(Cc2ccc(F)cc2)CC1`, the MIC90 [1] was > 100 µg/mL and the Kd [2] was 1140 µM.

Compound `COc1cc(CN2CCN(Cc3cc(OC)cc(OC)c3)C(Cn3ccnc3)C2)cc(OC)c1` (stereo not given) has an MIC90 [1] of 12.5 µg/mL (≈ 26.8 µM) and a Kd [2] of 1440 µM.

With `COc1ccc(CN2CCN(CCCn3ccnc3)CC2=O)cc1` the Activity [3] was “Active”, the MIC90 [1] was > 100 µg/mL and the Kd [2] was 309 µM.

In the case of `O=C(Cn1cncn1)N1CCN(Cc2ccc(F)cc2)CC1`, the MIC90 [1] is reported as > 100 µg/mL and the Kd [2] is reported as 960 µM.

Compound `COc1ccc(CN2CCN(Cc3ccc(OC)cc3)C(Cn3cncn3)C2)cc1` (stereo not given) has an MIC90 [1] of 100 µg/mL (≈ 245 µM) and a Kd [2] of 1300 µM.

With `O=C(Cn1cncn1)N1CCN(Cc2ccc(Cl)cc2Cl)CC1` the MIC90 [1] was > 100 µg/mL, the Kd [2] was 417 µM and the Activity [4] was “Active”.

For `O=C1CN(CCCn2ccnc2)CCN1Cc1ccc(Cl)cc1`, the MIC90 [1] was > 100 µg/mL, the Kd [2] was 81.3 µM and the Activity [5] was “Active”.

`c1ccc(CN2CCN(Cc3ccccc3)C(Cn3ccnc3)C2)cc1` (stereo not given) showed an MIC90 [1] of 50 µg/mL (≈ 144 µM).

In the case of `O=C1CN(CCCn2ccnc2)CCN1Cc1ccc(F)cc1`, the MIC90 [1] is reported as > 100 µg/mL, the Activity [6] is reported as “Active” and the Kd [2] is reported as 226 µM.

In the case of `c1ccc(CN2CCN(Cc3ccccc3)C(Cn3cncn3)C2)cc1` (stereo not given), the MIC90 [1] is reported as > 100 µg/mL and the Kd [2] is reported as 1830 µM.

Work on `O=C1CN(CCCn2ccnc2)CCN1Cc1ccc(Cl)cc1Cl` yielded an MIC90 [1] of 100 µg/mL (≈ 272 µM) and a Kd [2] of 967 µM.
